# Measured values published in ChEMBL document CHEMBL5705890, “Antitumor activity of an allosteric inhibitor of centromere-associated protein-E” (Proc Natl Acad Sci U S A, 2010).
# Assays:
# CESS = test: Anticancer activity against human CESS cells assessed as cell growth inhibition measured after 72 hrs by DAPI staining based analysis; type: functional
# Method in brief: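 Cells were seeded, and DNA content at 24 h after seeding (T0) was read by imaging of fixed, DAPI-stained cells. Cells were then exposed to a range of drug concentrations for a further 72 h (T72) and DNA content was read again. T72 values were normalized to T0, and GI50 was taken from curve fits as the concentration giving 50% growth inhibition relative to T0 and Ymax.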
# D283 Med = test: Anticancer activity against human D283 Med cells assessed as cell growth inhibition measured after 72 hrs by DAPI staining based analysis; type: functional
# Method in brief: (§1)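 Cells seeded, DAPI-stained DNA content of fixed cells read by imaging 24 h after seeding (T0), and again after a further 72 h exposure to a range of drug concentrations (T72). T72 values were normalized to T0. Curve fits gave the concentration producing 50% growth inhibition relative to T0 and Ymax (GI50).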
# DB [1] = test: Anticancer activity against human DB cells assessed as cell growth inhibition measured after 72 hrs by DAPI staining based analysis; type: functional; method in brief: as §1
# EKVX = test: Anticancer activity against human EKVX cells assessed as cell growth inhibition measured after 72 hrs by DAPI staining based analysis; type: functional; method in brief: as §1
# HEC-1B cell line = test: Anticancer activity against human HEC-1B cells assessed as cell growth inhibition measured after 72 hrs by DAPI staining based analysis; type: functional
# HOP-62 = test: Anticancer activity against human HOP-62 cells assessed as cell growth inhibition measured after 72 hrs by DAPI staining based analysis; type: functional
# [2] = Anticancer activity against human KHOS-240S cells assessed as cell growth inhibition measured after 72 hrs by DAPI staining based analysis; type: functional
# MV4-11 = test: Anticancer activity against human MV4-11 cells assessed as cell growth inhibition measured after 72 hrs by DAPI staining based analysis; type: functional
# NCI-H596 = test: Anticancer activity against human NCI-H596 cells assessed as cell growth inhibition measured after 72 hrs by DAPI staining based analysis; type: functional
# NCI-N87 = test: Anticancer activity against human NCI-N87 cells assessed as cell growth inhibition measured after 72 hrs by DAPI staining based analysis; type: functional
# AGS = test: Anticancer activity against human AGS cells assessed as cell doubling measured for 72 hrs by DAPI staining based analysis; type: functional
# [3] = Anticancer activity against human C4-1 cells assessed as cell doubling measured for 72 hrs by DAPI staining based analysis; type: functional
# CGTH-W-1 = test: Anticancer activity against human CGTH-W-1 cells assessed as cell doubling measured for 72 hrs by DAPI staining based analysis; type: functional
# DB [4] = test: Anticancer activity against human DB cells assessed as cell doubling measured for 72 hrs by DAPI staining based analysis; type: functional
# HCC 2998 = test: Anticancer activity against human HCC 2998 cells assessed as cell doubling measured for 72 hrs by DAPI staining based analysis; type: functional
# J82 = test: Anticancer activity against human J82 cells assessed as cell doubling measured for 72 hrs by DAPI staining based analysis; type: functional
# K562 = test: Anticancer activity against human K562 cells assessed as cell doubling measured for 72 hrs by DAPI staining based analysis; type: functional
# MC-IXC = test: Anticancer activity against human MC-IXC cells assessed as cell doubling measured for 72 hrs by DAPI staining based analysis; type: functional
# NCI-H2122 = test: Anticancer activity against human NCI-H2122 cells assessed as cell doubling measured for 72 hrs by DAPI staining based analysis; type: functional
# NCI-H508 = test: Anticancer activity against human NCI-H508 cells assessed as cell doubling measured for 72 hrs by DAPI staining based analysis; type: functional
# NCI-H520 = test: Anticancer activity against human NCI-H520 cells assessed as cell doubling measured for 72 hrs by DAPI staining based analysis; type: functional
# NCI-H526 = test: Anticancer activity against human NCI-H526 cells assessed as cell doubling measured for 72 hrs by DAPI staining based analysis; type: functional
# SAOS-2 = test: Anticancer activity against human SAOS-2 cells assessed as cell doubling measured for 72 hrs by DAPI staining based analysis; type: functional
# SCaBER = test: Anticancer activity against human SCaBER cells assessed as cell doubling measured for 72 hrs by DAPI staining based analysis; type: functional
# SCC-4 = test: Anticancer activity against human SCC-4 cells assessed as cell doubling measured for 72 hrs by DAPI staining based analysis; type: functional
# SF-268 = test: Anticancer activity against human SF-268 cells assessed as cell doubling measured for 72 hrs by DAPI staining based analysis; type: functional
# SN12C = test: Anticancer activity against human SN12C cells assessed as cell doubling measured for 72 hrs by DAPI staining based analysis; type: functional
# SNU-423 = test: Anticancer activity against human SNU-423 cells assessed as cell doubling measured for 72 hrs by DAPI staining based analysis; type: functional
# SW-620 = test: Anticancer activity against human SW620 cells assessed as cell doubling measured for 72 hrs by DAPI staining based analysis; type: functional
# SW756 = test: Anticancer activity against human SW756 cells assessed as cell doubling measured for 72 hrs by DAPI staining based analysis; type: functional
# SW837 = test: Anticancer activity against human SW837 cells assessed as cell doubling measured for 72 hrs by DAPI staining based analysis; type: functional
# T47D = test: Anticancer activity against human T47D cells assessed as cell doubling measured for 72 hrs by DAPI staining based analysis; type: functional
# COLO 205 [5] = test: Antitumor activity against human COLO 205 cells in xenograft model assessed as difference between median time to endpoint time of treated versus control group at 125 mg/kg; type: functional
# COLO 205 [6] = test: Antitumor activity against human COLO 205 cells in xenograft model assessed as difference between median time to endpoint time of treated versus control group at 62.5 mg/kg; type: functional
# HT-29 [7] = test: Antitumor activity against human HT-29 cells in xenograft model assessed as difference between median time to endpoint time of treated versus control group at 62.5 mg/kg; type: functional
# HCT-116 = test: Antitumor activity against human HCT-116 cells in xenograft model assessed as difference between median time to endpoint time of treated versus control group at 125 mg/kg; type: functional
# NCI-H1299 = test: Antitumor activity against human NCI-H1299 cells in xenograft model assessed as difference between median time to endpoint time of treated versus control group at 62.5 mg/kg; type: functional
# [8] = Antitumor activity against human MV-522 cells in xenograft model assessed as difference between median time to endpoint time of treated versus control group at 62.5 mg/kg; type: functional
# HT-29 [9] = test: Antitumor activity against human HT-29 cells in xenograft model assessed as tumor growth delay at 62.5 mg/kg relative to control; type: functional
# MX1 = test: Antitumor activity against human MX1 cells in xenograft model assessed as tumor growth delay at 125 mg/kg relative to control; type: functional
# SK-OV-3 = test: Antitumor activity against human SK-OV-3 cells in xenograft model assessed as tumor growth delay at 62.5 mg/kg relative to control; type: functional
# [10] = Toxicity in mouse xenografted with human COLO 205 cells at 500 mg/kg, ip administered three doses daily on 2 consecutive weeks; type: organism-based; details: in vivo, 336 h, time 2 weeks
structure (smiles),measurement,setting,value
CC(C)Oc1ccc(C(=O)N[C@H](CNC(=O)CN(C)C)Cc2ccc(-c3cn4cccc([C@H](C)O)c4n3)cc2)cc1Cl [GSK-923295A],GI50,CESS,19 nM
same,GI50,D283 Med,28 nM
same,GI50,DB [1],21 nM
same,GI50,EKVX,28 nM
same,GI50,HEC-1B cell line,28 nM
same,GI50,HOP-62,20 nM
same,GI50,[2],37 nM
same,GI50,MV4-11,29 nM
same,GI50,NCI-H596,5020 nM
same,GI50,NCI-N87,29 nM
same,Activity,AGS,2.95
same,Activity,[3],2.93
same,Activity,CGTH-W-1,3.66
same,Activity,DB [4],2.76
same,Activity,HCC 2998,2.76
same,Activity,J82,2.04
same,Activity,K562,3.52
same,Activity,MC-IXC,2.67
same,Activity,NCI-H2122,2.82
same,Activity,NCI-H508,3.01
same,Activity,NCI-H520,2.15
same,Activity,NCI-H526,1.49
same,Activity,SAOS-2,1.5
same,Activity,SCaBER,2.86
same,Activity,SCC-4,2.44
same,Activity,SF-268,2.13
same,Activity,SN12C,2.47
same,Activity,SNU-423,1.44
same,Activity,SW-620,2.91
same,Activity,SW756,2.36
same,Activity,SW837,1.74
same,Activity,T47D,1.44
same,Time,COLO 205 [5],>74 days
same,Time,COLO 205 [6],24.9 days
same,Time,HT-29 [7],2.7 days
same,Time,HCT-116,10.4 days
same,Time,NCI-H1299,3.3 days
same,Time,[8],12.5 days
same,Activity,HT-29 [9],6%
same,Activity,MX1,26%
same,Activity,SK-OV-3,194%
same,Activity,[10],Non-Toxic
